Measurements pooled from the literature.
Lines come from different studies, so protocols differ.
Target: Vascular endothelial growth factor receptor 3 (FLT4, Homo sapiens, UniProt P35916)

C[C@H]1CCN(c2nccc(-c3cnn4ncccc34)n2)C1  remaining binding (binding; 1 µM): 100%
c1cncc(-c2cccc(Nc3nccc(NC4CCCCC4)n3)c2)c1  remaining binding (binding; competition with immobilised ligand; 10 µM): 18%
N#Cc1ccc(Nc2ccc3[nH]c(=O)[nH]c3c2)c(Cl)c1  remaining binding (cell-free assay; competition with immobilised ligand; 1 µM): 100%
O=C(NCCCN1CCOCC1)c1ccc(Nc2nccc(-c3cc4ccccc4s3)n2)cc1  remaining binding (binding; competition with immobilised ligand; 1 µM): 50%
N[C@H]1CCN(c2nccc(-c3cnn4ncccc34)n2)C1  remaining binding (binding; 1 µM): 92%
Cc1nc(N2CC[C@@H](O)C2)ncc1-c1cc(C(F)(F)F)cc2[nH]ncc12  remaining binding (cell-free assay; competition with immobilised ligand; 1 µM): 100%
FC(F)(F)Oc1cccc(-c2cnc3ccc(-c4ccncc4)nn23)c1  remaining binding (cell-free assay; competition with immobilised ligand; 5 µM): 84%
CC(=O)c1c(NS(C)(=O)=O)c2cc(-c3ccc(Cl)cc3)c(-c3ccc(Cl)cc3Cl)nc2n(C)c1=O  remaining binding (cell-free assay; competition with immobilised ligand; 1 µM): 100%
CN(C)c1nccc(-c2cnn3ncccc23)n1  remaining binding (binding; 1 µM): 100%
O=C(NCC1CCOCC1)c1n[nH]cc1NC(=O)c1c(F)cccc1F  remaining binding (binding; competition with immobilised ligand; 1 µM): 95%
CN(C)c1ncc(F)c(-c2cnn3ncccc23)n1  remaining binding (binding; 1 µM): 86%
Nc1c(C(=O)NCc2ccc(C(=O)NCCCC3CCCCC3)cc2)cnn1-c1ccccc1  remaining binding (cell-free assay; competition with immobilised ligand; 0.1 µM): 100%
O=C(NCCCN1CCOCC1)c1ccc(Nc2ncc(Cl)c(-c3ccc(Cl)s3)n2)cc1  remaining binding (binding; competition with immobilised ligand; 1 µM): 0.7%
C=CC(=O)Nc1cccc(CN2C(=O)N(c3c(Cl)c(OC)cc(OC)c3Cl)Cc3cnc(NCCCCN(CC)CC)nc32)c1  remaining binding (cell-free assay; competition with immobilised ligand; 10 µM): 0.2%
CCN1CCN(Cc2ccc(C(=O)Nc3ccc(C)c(Oc4ccc5c(c4)CC(=O)N5)c3)cc2C(F)(F)F)CC1  remaining binding (binding; competition with immobilised ligand; 1 µM): 100%
CNCc1ccccc1-c1csc([C@H](C)Nc2nc(C)nc3cc(OC)c(OC)cc23)c1  remaining binding (cell-free assay; competition with immobilised ligand; 1 µM): 100%
COc1ccnn2ncc(-c3ccnc(N(C)C)n3)c12  remaining binding (binding; 1 µM): 100%
Cc1cc(C)c(-n2ccn3nc(-c4cccnc4)cc23)cc1NC(=O)c1cc(C#N)cc(S(F)(F)(F)(F)F)c1  remaining binding (cell-free assay; competition with immobilised ligand; 0.1 µM): 77.6%
Cc1cnc(Nc2ccc(C(=O)N3CCC(N4CCCC4)CC3)cc2)nc1-c1cc2ccccc2s1  remaining binding (binding; competition with immobilised ligand; 1 µM): 0.4%
CN(CCCC(F)(F)F)c1nccc(-c2cnn3ncccc23)n1  remaining binding (binding; 1 µM): 100%
COc1cnc(Nc2cccc(S(N)(=O)=O)c2)nc1N1CCN(c2ccccc2)C(=O)C1  remaining binding (binding; competition with immobilised ligand; 1 µM): 100%
CCS(=O)(=O)c1cc2cc(C[C@](O)(CC(C)(C)c3ccc(F)cc3C(N)=O)C(F)(F)F)[nH]c2cn1  remaining binding (cell-free assay; competition with immobilised ligand; 1 µM): 95%
